This note sets out measurements from ChEMBL document CHEMBL4190405, “Scaffold-Hopping Approach To Discover Potent, Selective, and Efficacious Inhibitors of NF-κB Inducing Kinase” (J Med Chem, 2018).

Usually logD stands for the decadic logarithm of the distribution of all forms, ionised or not, between an organic phase and buffer at a given pH. Usually bioavailability stands for dose-corrected exposure relative to a reference, in per cent. As a reminder, the Vd is the apparent volume that relates the amount in the body to the concentration in plasma or blood. In general, Papp A→B refers to how fast a substance crosses the layer from the apical side. Broadly, the Papp B→A is the apparent permeability from the basolateral to the apical side of a cell layer.

Converted amounts (≈) assume the structure as drawn. Bounds are passed on as bounds.

The nature of series [1]: Lipophilicity, log D of the compound at pH 7.4 by LC-MS based shake flask method. It is filed as physicochemical. The following applies: buffer. Put shortly:
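LogD at pH 7.4 measured by a high-throughput microscale shake-flask method with LC-MS/MS quantitation.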

A short description of series [2]: Oral bioavailability in cynomolgus monkey at 5 mg/kg via gavage administered as single dose. The format is ADME, organism-based, Macaca fascicularis. Conditions: in vivo.
Series [3] can be described thus: Volume of distribution in Beagle dog. The format is ADME, organism-based, Canis lupus familiaris. Conditions: in vivo.
Series [4] is described as follows: Oral bioavailability in Beagle dog at 5 mg/kg via gavage administered as single dose. It is filed as ADME, organism-based, Canis lupus familiaris. Conditions: in vivo.
A short description of series [5]: Volume of distribution in Sprague-Dawley rat. The format is ADME, organism-based. Conditions: in vivo.
The nature of series [6]: Apparent permeability from apical to basolateral side in MDCK cells. The format is ADME, cell-based, Canis lupus familiaris. Conditions: dog.
Series [7] in a line: Volume of distribution in cynomolgus monkey. Conditions: in vivo. The format is ADME, organism-based, Macaca fascicularis.
Series [8] can be described thus: Oral bioavailability in CD-1 mouse at 5 mg/kg via gavage administered as single dose. The following applies: in vivo. The format is ADME, organism-based.
A short description of series [9]: Apparent permeability from basolateral to apical side in MDCK cells. It is filed as ADME, cell-based, Canis lupus familiaris. The following applies: dog.
Series [10] can be described thus: Oral bioavailability in Sprague-Dawley rat at 5 mg/kg via gavage administered as single dose. It is filed as ADME, organism-based. The following applies: in vivo.
Series [11] in a line: Volume of distribution in CD-1 mouse. The format is ADME, organism-based. The following applies: in vivo.
Series [12] is described as follows: Kinetic solubility of the compound. The format is physicochemical. Conditions: read-out: Kinetic_solubility.

In series [1], `CN1CC[C@@](O)(C#Cc2ccnc(-n3ccc(C(N)=O)n3)c2)C1=O` displayed a logD of 0.61. Molecule `CN1CC[C@@](O)(C#Cc2ccnc(-n3nc(C(N)=O)cc3N)c2)C1=O` came in with a logD in series [1] of 2. `COc1cnc2c(c1)c(C(N)=O)nn2-c1cccc(C#C[C@]2(O)CCN(C)C2=O)c1` yielded a log distribution coefficient (logD) in series [1] of 1.9. Still for that read-out and setting: with `CN1CC[C@@](O)(C#Cc2cccc(-c3nc(C(N)=O)c4ccccn34)c2)C1=O` the figure was 1.3; with `COc1ccc2c(-c3cccc(C#C[C@]4(O)CCN(C)C4=O)c3)nc(C(N)=O)n2c1`, 2.4; with `CN1CC[C@@](O)(C#Cc2cccc(-n3cc(C(N)=O)c4cccnc43)c2)C1=O`, 2.4. Still for that read-out and setting: with `CN1CC[C@@](O)(C#Cc2cccc(-n3nc(C(N)=O)c4cc(F)ccc43)c2)C1=O` the figure was 2.6. Still for that read-out and setting: with `CN1CC[C@@](O)(C#Cc2cccc(-n3nc(C(N)=O)c4cccnc43)c2)C1=O` the figure was 1.6; with `CCOc1ccn2c(-c3cccc(C#C[C@]4(O)CCN(C)C4=O)c3)nc(C(N)=O)c2c1`, 1.9; with `CN1CC[C@@](O)(C#Cc2cccc(-c3ccnc(C(N)=O)n3)c2)C1=O`, 1.6.

Molecule `CN1CC[C@@](O)(C#Cc2ccnc(-n3nc(C(N)=O)c4ccccc43)c2)C1=O` returned a log distribution coefficient (logD) in series [1] of 1.9. In series [1], `CN1CC[C@@](O)(C#Cc2cccc(-c3cccc(C(N)=O)n3)c2)C1=O` yielded a log distribution coefficient (logD) of 1.6. In the case of `COc1cc(C(N)=O)nc(-c2cccc(C#C[C@]3(O)CCN(C)C3=O)c2)c1`, the bioavailability in series [2] is over 100%; in series [4] it was 56%; in series [8], 54%; in series [10] it was 97%. The molecule further displayed a logD in series [1] of 1.9. The volume of distribution (Vd) in series [3] is 0.778 L/kg; in series [5] it was 1.35 L/kg; in [7], 1.39 L/kg; in series [11] it was 1.58 L/kg. Also, in series [6], the Papp A→B was determined as 7.3 ×10⁻⁶ cm/s. In addition, in [9], the apparent permeability from basolateral to apical (Papp B→A) amounted to 10.2 ×10⁻⁶ cm/s. For the same molecule, the solubility kinetic in series [12] came out at 139 µM (≈ 50.8 µg/mL). `CN1CC[C@@](O)(C#Cc2cccc(-n3nc(C(N)=O)c4ccccc43)c2)C1=O`: the logD in series [1] turned out to be 2.1. The same measure, in the same setting: with `CN1CC[C@@](O)(C#Cc2cccc(-c3cccc(C(N)=O)c3)c2)C1=O` the figure was 1.6; with `COc1cc(C(N)=O)nc(-c2cccc(C#C[C@]3(O)CCN(C)C3=O)c2)n1`, 1.8. The same measure, in the same setting: in the case of `CN1CC[C@@](O)(C#Cc2cccc(-c3cc4ccccc4c(C(N)=O)n3)c2)C1=O` it was 2.5; in that of `CN1CC[C@@](O)(C#Cc2ccnc(-n3nc(C(N)=O)cc3C3CC3)c2)C1=O`, 2.

Molecule `CN1CC[C@@](O)(C#Cc2ccnc(-n3nc(C(N)=O)c4c3CCCC4)c2)C1=O` had a logD in series [1] of 1.9.

In turn, `CN1CC[C@@](O)(C#Cc2cccc(-c3ccc(N)c(C(N)=O)n3)c2)C1=O` gave a logD in [1] of 1.7. Still for that read-out and setting: with `CN1CC[C@@](O)(C#Cc2cccc(-c3nc(C(N)=O)n4ccccc34)c2)C1=O` the figure was 2.2; with `CN1CC[C@@](O)(C#Cc2cccc(-c3cncc(C(N)=O)n3)c2)C1=O`, 1.
